# Published values collected from several papers.
# Each line is one published result; the experiments were not run side by side.
# Target: Serine/threonine-protein kinase MRCK alpha (CDC42BPA, Homo sapiens, UniProt Q5VT25)
SMILES,assay,conditions,measurement,result
O=C(Nc1cnn(-c2csc(C(=O)NC3COC3)c2)c1)Nc1ccccc1Cl,"enzyme activity, inhibitor",5 µM,remaining activity,99.3%
Nc1cnc(N2CCc3cc(S(=O)(=O)Nc4c(F)cc(Cl)cc4F)cc(N4CCCC4=O)c32)nc1,"cell-free assay, competition with immobilised ligand",1 µM,remaining binding,100%
Cc1ccc(NC(=O)c2ccc(C)c(C(F)(F)F)c2)cc1C#Cc1nn(C2CCC(O)CC2)c2ncnc(N)c12 (centres unmarked),"cell-free assay, inhibitor",10 µM,remaining signal,101%
CNCc1ccccc1-c1csc([C@@H](C)Nc2nc(C)nc3cc(OC)c(OC)cc23)c1,"cell-free assay, competition with immobilised ligand",1 µM,remaining binding,67%
Cc1sc(C(=O)NC2COC2)cc1-n1cc(NC(=O)Nc2c(F)cccc2Cl)cn1,"enzyme activity, inhibitor",10 µM,remaining activity,104%
CC/C(=N\NC(=O)NCc1cccc(O)c1)c1ccc(O)c(C)c1O,"enzyme activity, inhibitor",0.1 µM,inhibition,49.7%
CCCOc1ccc(OC)c(F)c1C(=O)c1ccc(C(=O)N[C@@H]2CNC[C@H]2NC(=O)c2ccc3[nH]ncc3c2)cc1,"enzyme activity, inhibitor",0.5 µM,remaining activity,27%
CNC(=O)c1cc(Oc2ccc(NC(=O)Nc3ccc(Cl)c(C(F)(F)F)c3)cc2)ccn1,"enzyme activity, inhibitor",10 µM,inhibition,2%
Cc1ccc(C(=O)Nc2ccc(CN3CCN(C)CC3)c(C(F)(F)F)c2)cc1C#Cc1cnc2cccnn12,"enzyme activity, inhibitor",23.5 nM,remaining activity,99%
Cc1cc(NC(=O)c2cccc3cc(-c4cccc5[nH]nc(N)c45)ccc23)ccc1F,"enzyme activity, inhibitor",0.1 µM,activity vs control,92%
O=C1NC(=O)c2cc(Nc3ccc(F)cc3)c(Nc3ccc(F)cc3)cc21,"cell-free assay, inhibitor",0.5 µM,remaining signal,92.3%
CC(C)(C)c1nc(-c2cccc(NS(=O)(=O)c3c(F)cccc3F)c2F)c(-c2ccnc(N)n2)s1,"enzyme activity, inhibitor, radiometric",1 µM,remaining activity,88%
N#Cc1ccc(Nc2ccc3[nH]c(=O)[nH]c3c2)c(Cl)c1,"cell-free assay, competition with immobilised ligand",1 µM,remaining binding,100%
COc1cc(Cl)c(C(=O)N[C@@H](CN[C@H]2CC[C@@H](N)CC2)Cc2ccc(C#N)cc2)cc1-c1ccc(CN[C@H](C)c2ccc(C)cc2)o1,"enzyme activity, inhibitor",1 µM,remaining activity,99%
N#CC1(c2ccccn2)CCN(Cc2cc(C(=O)N3CCCC3)c(=O)n3ccccc23)CC1,"cell-free assay, competition with immobilised ligand",1 µM,remaining binding,84%
COc1cc2ncnc(Nc3ccc(Oc4ccccc4)c(C)c3C)c2cc1OC,"enzyme activity, inhibitor",1 µM,inhibition,-6%
Cc1ccc(Nc2nccc(N(C)c3ccc4c(C)n(C)nc4c3)n2)cc1S(N)(=O)=O,"enzyme activity, inhibitor",0.3 µM,inhibition,9%
c1ccc(N2CCN(Cc3nc4ccccc4[nH]3)CC2)nc1,"cell-free assay, competition with immobilised ligand",1 µM,remaining binding,100%
Cc1cnc(NC2CCOCC2)nc1-n1cnc(C(=O)NC(CN)c2cc(F)cc(Cl)c2)c1 (centres unmarked),"enzyme activity, inhibitor, radiometric",1 µM,remaining activity,64%
CN(C)c1ncnc(-c2ccc3nc(Nc4cc(CN5CCN(C(=O)CC(F)(F)F)CC5)ccn4)[nH]c3c2)c1Cl,"cell-free assay, competition with immobilised ligand",1 µM,remaining binding,100%
CCN(CC)CCNC(=O)c1c(C)[nH]c(/C=C2\C(=O)Nc3ccc(F)cc32)c1C,"enzyme activity, inhibitor",10 µM,inhibition,10%
C[C@H](NC(=O)c1cnc2n1[C@](C)(Cc1ccc(C#N)cc1)C(=O)N2c1cc(Cl)c(F)c(Cl)c1)C(=O)NC1(c2ccccn2)CC1,"cell-free assay, competition with immobilised ligand",1 µM,remaining binding,100%
CS(=O)(=O)CCNCc1ccc(-c2ccc3ncnc(Nc4ccc(OCc5cccc(F)c5)c(Cl)c4)c3c2)o1,cell-free assay,0.5 µM,remaining signal,88.2%
